ChEMBL document CHEMBL1629684, “Effects of ravuconazole treatment on parasite load and immune response in dogs experimentally infected with Trypanosoma cruzi” (Antimicrob Agents Chemother, 2010)
Calls of active or inactive are those of the source.

Legend:
Trypanosoma cruzi [1] = experiment: Antitrypanosomal activity against Trypanosoma cruzi Y infected in mongrel dog assessed as reduction in parasite-induced intrafascicular collagen deposition at 7 mg/kg, po BID after 180 days […]; type: functional, organism-based; design: dose 7 mg/kg
[2] = Half life in mongrel dog; type: ADME, organism-based, Canis lupus familiaris; details: in vivo
[3] = Half life in po dosed human; type: ADME, organism-based; details: in vivo
[4] = Half life in mouse; type: ADME, organism-based; details: in vivo
Canis familiaris [5] = experiment: Immunostimulatory activity in mongrel dog infected with Trypanosoma cruzi Berenice-78 assessed as reduction in INFgamma production in right atrium at 12 mg/kg, po BID after 180 days by semiquantitative RT-PCR; type: functional, organism-based; design: dose 12 mg/kg; details: Canis lupus familiaris, Cardiac atrium
Outline: (§1)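 Dogs were euthanized 6 months after the end of treatment. RNA was extracted from the right atrium with acid guanidinium thiocyanate-phenol-chloroform. One microgram was DNase treated and reverse transcribed with oligo(dT) for 1 h at 42°C. IFN-γ or IL-10 cDNA was amplified with 1.5 mM MgCl2: 94°C 5 min, n cycles of 94/57/72°C, final extension 72°C 6 min. Expression was scored semiquantitatively against infected untreated and noninfected dogs.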

Canis familiaris [6] = experiment: Immunostimulatory activity in mongrel dog infected with Trypanosoma cruzi Berenice-78 assessed as reduction in INFgamma production in right atrium at 7 mg/kg, po BID after 180 days by semiquantitative RT-PCR; type: functional, organism-based; design: dose 7 mg/kg; details: Canis lupus familiaris, Cardiac atrium; outline: as §1
Canis familiaris [7] = experiment: Immunostimulatory activity in mongrel dog infected with Trypanosoma cruzi Berenice-78 assessed as reduction in IL10 production in right atrium at 7 mg/kg, po BID after 180 days by semiquantitative RT-PCR; type: functional, organism-based; design: dose 7 mg/kg; details: Canis lupus familiaris, Cardiac atrium; outline: as §1
[8] = Half life in human; type: ADME, organism-based; details: in vivo
Canis familiaris [9] = experiment: Toxicity in mongrel dog infected with Trypanosoma cruzi Y assessed as weight loss at 12 mg/kg, po BID for 90 days started 12 to 22 days postinfection measured after 6 months; type: organism-based, Canis lupus familiaris; design: dose 12 mg/kg, route oral; details: in vivo, 4383 h
Outline: (§2)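 Body weight gain, in kg, was recorded for infected dogs 1 day and 6 months after the end of oral b.i.d. treatment. Treated animals were compared with infected untreated and noninfected control groups.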

Canis familiaris [10] = experiment: Toxicity in mongrel dog infected with Trypanosoma cruzi Berenice-78 assessed as weight loss at 12 mg/kg, po BID for 90 days started 12 to 22 days postinfection measured after 6 months; type: organism-based, Canis lupus familiaris; design: dose 12 mg/kg, route oral; details: in vivo, 4383 h; outline: as §2
Trypanosoma cruzi [11] = experiment: Antimicrobial activity against Trypanosoma cruzi Y infected in mongrel dog assessed as suppression of microbial proliferation at 12 mg/kg, po BID started 12 to 22 days postinfection measured after 1 day; type: functional, organism-based; design: dose 12 mg/kg
Outline: (§3)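 Mongrel dogs, 4 months old, dewormed and vaccinated, were inoculated with 2.0 × 10^3 bloodstream trypomastigotes/kg. Oral b.i.d. (q12h) dosing began 12 to 22 days postinfection, once parasitemia appeared. Dosing ran 90 days at 12 mg/kg and 60 days at 7 mg/kg, with 5 dogs per group. Parasitemia was read by fresh-blood examination of marginal ear vein blood from day 10 of infection until parasites were undetectable.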

Trypanosoma cruzi [12] = experiment: Antimicrobial activity against Trypanosoma cruzi Berenice-78 infected in mongrel dog assessed as suppression of microbial proliferation at 12 mg/kg, po BID started 12 to 22 days postinfection measured after 1 day; type: functional, organism-based; design: dose 12 mg/kg; outline: as §3
Trypanosoma cruzi [13] = experiment: Antimicrobial activity against Trypanosoma cruzi Y infected in mongrel dog assessed as suppression of microbial proliferation at 7 mg/kg, po BID started 12 to 22 days postinfection measured after 1 day; type: functional, organism-based; design: dose 7 mg/kg; outline: as §3
Trypanosoma cruzi [14] = experiment: Antimicrobial activity against Trypanosoma cruzi Y infected in mongrel dog assessed as parasite level in blood of dog at 12 mg/kg, po BID started 12 to 22 days postinfection measured after 30 days by PCR analysis; type: functional
Outline: (§4)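 Blood PCR for T. cruzi on treated dogs (n = 5 per group) at 1 and 6 months posttreatment. Each reaction took 2 μl blood DNA template in Tris-HCl pH 9.0, 75 mM KCl, 3.5 mM MgCl2 and 0.2 mM dNTPs. Cycling was 95°C 5 min, then 2 cycles annealing at 30°C, 33 cycles at 40°C, and 72°C 5 min. Products were run on 6% polyacrylamide and silver stained. Reported as rate of positive animals.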

Trypanosoma cruzi [15] = experiment: Antimicrobial activity against Trypanosoma cruzi Berenice-78 infected in mongrel dog assessed as parasite level in blood of dog at 12 mg/kg, po BID started 12 to 22 days postinfection measured after 30 days by PCR analysis; type: functional
Outline: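 Mongrel dogs (4 months old, five per group) were inoculated with 2.0 × 10^3 Berenice-78 bloodstream trypomastigotes/kg and dosed orally at 12 mg/kg q12h for 90 days, beginning 12–22 days postinfection once parasitemia appeared. Blood was sampled 1 month after treatment. PCR used 2 μl blood DNA, 35 cycles with annealing at 30°C then 40°C, and polyacrylamide gel with silver staining.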

Trypanosoma cruzi [16] = experiment: Antimicrobial activity against Trypanosoma cruzi Y infected in mongrel dog assessed as parasite level in blood of dog at 12 mg/kg, po BID started 12 to 22 days postinfection measured after 6 months by PCR analysis; type: functional; outline: as §4
Trypanosoma cruzi [17] = experiment: Antimicrobial activity against Trypanosoma cruzi Y infected in mongrel dog assessed as parasite level in blood of dog at 7 mg/kg, po BID started 12 to 22 days postinfection measured after 30 days by PCR analysis; type: functional; outline: as §4
Canis familiaris [18] = experiment: Immunostimulatory activity in mongrel dog infected with Trypanosoma cruzi Y assessed as production of antibody IgG at 12 mg/kg, po BID for 90 days measured up to 30 days by ELISA; type: functional, organism-based; design: dose 12 mg/kg; details: Canis lupus familiaris
Outline: (§5)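 Serum was taken before inoculation and then monthly until 6 months posttreatment, and stored at −80°C. ELISA plates were coated with alkaline extract of Y-strain parasites grown to exponential phase in LIT medium. Bound total IgG or IgG2 was detected with peroxidase-labeled anti-dog conjugates and read at 490 nm. Cutoff was the mean absorbance of 10 uninfected dogs plus 2 SD.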

Canis familiaris [19] = experiment: Immunostimulatory activity in mongrel dog infected with Trypanosoma cruzi Y assessed as production of antibody IgG2 at 12 mg/kg, po BID for 90 days measured up to 30 days by ELISA; type: functional, organism-based; design: dose 12 mg/kg; details: Canis lupus familiaris; outline: as §5
Canis familiaris [20] = experiment: Immunostimulatory activity in mongrel dog infected with Trypanosoma cruzi Y assessed as production of antibody IgG2 at 7 mg/kg, po BID for 90 days measured up to 30 days by ELISA; type: functional, organism-based; design: dose 7 mg/kg; details: Canis lupus familiaris; outline: as §5
Canis familiaris [21] = experiment: Immunostimulatory activity in mongrel dog infected with Trypanosoma cruzi Berenice-78 assessed as production of antibody IgG2 at 12 mg/kg, po BID for 90 days measured up to 30 days by ELISA; type: functional, organism-based; design: dose 12 mg/kg; details: Canis lupus familiaris; outline: as §5
Canis familiaris [22] = experiment: Immunostimulatory activity in mongrel dog infected with Trypanosoma cruzi Berenice-78 assessed as production of antibody IgG at 7 mg/kg, po BID for 90 days measured up to 30 days by ELISA; type: functional, organism-based; design: dose 7 mg/kg; details: Canis lupus familiaris; outline: as §5
Canis familiaris [23] = experiment: Immunostimulatory activity in mongrel dog infected with Trypanosoma cruzi Berenice-78 assessed as production of antibody IgG2 at 7 mg/kg, po BID for 90 days measured up to 30 days by ELISA; type: functional, organism-based; design: dose 7 mg/kg; details: Canis lupus familiaris; outline: as §5
Canis familiaris [24] = experiment: Toxicity in mongrel dog infected with Trypanosoma cruzi Y assessed as weight loss at po BID for 90 days started 12 to 22 days postinfection measured after 1 day; details: in vivo, 24 h
Trypanosoma cruzi [25] = experiment: Antitrypanosomal activity against Trypanosoma cruzi Y infected in mongrel dog assessed as reduction in parasite-induced intrafascicular collagen deposition in right atrium at 12 mg/kg, po BID after 180 days; details: Cardiac atrium

With `C[C@@H](c1nc(-c2ccc(C#N)cc2)cs1)[C@](O)(Cn1cncn1)c1ccc(F)cc1F` [RAVUCONAZOLE] the Activity (Trypanosoma cruzi [1]) was “Active”, the half-life [2] was 8.8 h and the half-life [3] was at least 120 h. The half-life [4] was 4.5 h, the Activity (Canis familiaris [5]) was “Active” and the Activity (Canis familiaris [6]) was “Active”. The Activity (Canis familiaris [7]) was “Active”, the half-life [8] was 96 h and the Activity (Canis familiaris [9]) was “Non-toxic”. The Activity (Canis familiaris [10]) was “Non-toxic”, the Activity (Trypanosoma cruzi [11]) was “Non-toxic” and the Activity (Trypanosoma cruzi [12]) was “Non-toxic”. For the same molecule, the Activity (Trypanosoma cruzi [13]) was “Non-toxic”, the Activity (Trypanosoma cruzi [14]) was 80% and the Activity (Trypanosoma cruzi [15]) was 100%. For the same molecule, the Activity (Trypanosoma cruzi [16]) was 60%, the Activity (Trypanosoma cruzi [17]) was 40% and the Activity (Canis familiaris [18]) was “Active”. For the same molecule, the Activity (Canis familiaris [19]) was “Active”, the Activity (Canis familiaris [20]) was “Active” and the Activity (Canis familiaris [21]) was “Active”. The Activity (Canis familiaris [22]) was “Active”, the Activity (Canis familiaris [23]) was “Active” and the Activity (Canis familiaris [24]) was “Non-toxic”. The Activity (Trypanosoma cruzi [25]) was “Active”.
